Assay [1] in a line: Her2 expression decrease, cell viability multiplex – SKBR3 breast tumor cells, AlphaScreen, ATP viability, primary screen (AID 461;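 active = Her2 level under about 52% in both replicate screens, with viability over 70% of control, limit read from the data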;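 for Her2 level: lower value means less Her2 protein in the cells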;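 for viability: percent of carrier control wells set as 100% viability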). As to conditions: SKBR3 Her2 protein level, 18-24 h, measured here: SKBR3 viability, ATP luminescence, at 10 µM.
Assay [2] concerns the target Receptor tyrosine-protein kinase erbB-2 (Homo sapiens) (UniProt P04626). Described as above. Conditions: 18-24 h, at 10 µM, stronger effect = lower value.
Assay [3] is described as follows: reduced viability of SK-BR-3 breast cancer cells – cell-based, 24 h, human, pilot screen (AID 572).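 Note: compound exposure lasted between 18 and 24 h rather than exactly 24 h; 100% = carrier-treated control wells.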 As to conditions: SK-BR-3 viability, CellTiter-Glo luminescence, at 10 µM, stronger effect = lower value.
Assay [4] can be described thus: HUVEC growth inhibition – cell-based, human, primary screen (AID 575;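 active = viability at or below 30% in both replicate assays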;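 note: 100% = median of untreated cell wells with 0.1% DMSO on each plate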). As to conditions: HUVEC proliferation, CellTiter-Glo luminescence, 72 h; at 10 µM; stronger effect = lower value. The method, boiled down:
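material = primary HUVEC, no more than 12 passages | input = 1250 cells per well | controls = vehicle and MePR control wells | measured by = CTG luminescence | times = 72 h compound incubation | format = collagen-coated 384-well format | read-out = % viability vs DMSO wells | doses = single 10 µM dose, 0.1% DMSO, from 5x medium stock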

Assay [5] can be described thus: H69AR cell proliferation blockers – human, duplicate replicates, primary screen (AID 580;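 active = viability at or under a set limit in both replicates, limit being median viability minus 3 SD, cut at about 48% in these data, passing the limit was not always enough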;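 note: 100% = mean luminescence of untreated wells and 0% = no signal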). As to conditions: H69AR lung tumor cells viability, ATP luminescence, 72 h; at 10 µM; stronger effect = lower value.
A short description of assay [6]: MRP1 drug-resistance reversers in H69AR cells – cell-based, doxorubicin co-treatment, pilot screen (AID 601;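 active = viability loss from added drug above about 55%, and viability with drug at most 40%, in both replicates, limit read from the data, passing the limit was not always enough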). Conditions: CellTiter-Glo, 72 h, at 10 µM; for differential viability (reversal): stronger effect = higher value.
Assay [7] in a line: yeast transport mutant growth inhibition pilot in 384-well plates, post-Golgi transport modulator project (AID 636; in the data active = inhibition above about 31%). Conditions: absorbance 615 nm, about 18 h, stronger effect = higher value.
Assay [8] can be described thus: growth suppression of yeast trafficking mutant, preliminary HTS, modulators of trafficking downstream of Golgi apparatus project, 1536-format plate, OD 615 nm (AID 637; in the data active = inhibition above about 30%). As to conditions: yeast transport mutant growth, absorbance 615 nm, 18 h; stronger effect = higher value.
[9] abbreviates: H69AR cells + 2 uM doxorubicin, measured here: viability with 2 uM doxorubicin, stronger effect = lower value.
Where [10] appears, read: H69AR cells, compound alone cytotoxicity.

Active and inactive are the calls of the source.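 Rule for the calls, unless noted: active = viability at or below 10% of carrier control in both of two separate runs; inconclusive = viability at or below 10% in only one of the two runs; inactive = the rest.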

Sequence of Receptor tyrosine-protein kinase erbB-2 (Homo sapiens) (P04626 whole entry, looked up): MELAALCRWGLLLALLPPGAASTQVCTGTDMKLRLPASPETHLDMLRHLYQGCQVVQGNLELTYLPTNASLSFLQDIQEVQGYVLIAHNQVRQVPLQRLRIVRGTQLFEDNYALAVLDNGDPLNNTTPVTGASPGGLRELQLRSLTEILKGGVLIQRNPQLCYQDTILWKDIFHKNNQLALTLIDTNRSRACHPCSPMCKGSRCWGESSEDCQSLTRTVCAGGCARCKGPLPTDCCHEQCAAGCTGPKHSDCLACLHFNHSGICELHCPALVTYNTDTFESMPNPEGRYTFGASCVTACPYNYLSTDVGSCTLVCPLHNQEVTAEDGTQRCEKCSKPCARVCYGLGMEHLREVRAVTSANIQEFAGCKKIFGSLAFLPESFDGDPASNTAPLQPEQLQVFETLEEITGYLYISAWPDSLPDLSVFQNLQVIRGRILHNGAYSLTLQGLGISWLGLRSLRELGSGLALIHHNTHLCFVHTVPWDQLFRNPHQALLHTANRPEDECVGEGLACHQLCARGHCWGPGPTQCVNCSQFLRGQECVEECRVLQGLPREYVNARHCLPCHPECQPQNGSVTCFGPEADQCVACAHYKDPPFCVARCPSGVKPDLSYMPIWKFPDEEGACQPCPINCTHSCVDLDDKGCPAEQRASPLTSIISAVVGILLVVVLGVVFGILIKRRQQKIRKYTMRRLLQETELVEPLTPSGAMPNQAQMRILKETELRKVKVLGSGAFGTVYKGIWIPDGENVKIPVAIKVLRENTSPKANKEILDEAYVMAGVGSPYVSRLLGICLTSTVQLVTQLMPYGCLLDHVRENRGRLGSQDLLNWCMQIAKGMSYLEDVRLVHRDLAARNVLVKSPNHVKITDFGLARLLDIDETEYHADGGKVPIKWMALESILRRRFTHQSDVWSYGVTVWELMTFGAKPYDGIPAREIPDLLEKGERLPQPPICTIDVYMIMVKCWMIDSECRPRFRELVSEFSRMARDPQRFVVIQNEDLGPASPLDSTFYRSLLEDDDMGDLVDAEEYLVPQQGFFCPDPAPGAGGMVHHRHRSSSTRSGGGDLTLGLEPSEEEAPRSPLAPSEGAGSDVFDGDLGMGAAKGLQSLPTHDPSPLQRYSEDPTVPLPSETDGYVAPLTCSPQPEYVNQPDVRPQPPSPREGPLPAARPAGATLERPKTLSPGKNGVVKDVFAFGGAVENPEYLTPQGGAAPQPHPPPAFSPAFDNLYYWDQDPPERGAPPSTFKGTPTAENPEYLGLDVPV

As to `CC(C)(C)N=C1NC(=NC(C)(C)C)c2ccccc21`, the viability in assay [1] is 77%; in assay [3], 77% (inactive); in assay [4], 86% (inactive); in assay [5], 69.3% (inactive); in assay [6] (setting [9]) it was 80.8%; in assay [6] (setting [10]), 69.3%. Also, the Her2 level in assay [2] is 86% (inactive). Also, in assay [6] (H69AR cells + 2 uM doxorubicin), the differential viability (reversal) is -11.5% (inactive). For the same compound, the results for the inhibition in assay [7] and in assay [8] were 0.92% (inactive) and -7.64% (inactive), respectively.
Regarding `Cc1cc(C)n(C(=O)CCCCCC(=O)n2nc(C)cc2C)n1`, the viability was 116% in assay [1]; 116% (inactive) in assay [3]; 105% (inactive) in assay [4]; 105% (inactive) in assay [5]; 94.5% in assay [6] (setting [9]); 105% in assay [6] (setting [10]). In assay [2], the Her2 level was 86.5% (inactive). Besides, the differential viability (reversal) in assay [6] (H69AR cells + 2 uM doxorubicin) is 10.8% (inactive). For the same compound, the inhibition in assay [7] is -9.32% (inactive); in assay [8] it was -2.86% (inactive).
For `NC(=O)CSCc1ccc(Br)cc1`, the viability in assay [1] was 100%; in assay [3] it was 100% (inactive); in assay [4], 98.6% (inactive); in assay [5] it was 108% (inactive); in assay [6] (setting [9]), 108%; in assay [6] (setting [10]) it was 108%. The Her2 level in assay [2] was 91.5% (inactive). In assay [6] (H69AR cells + 2 uM doxorubicin), the differential viability (reversal) was 0.415% (inactive). Moreover, the inhibition in assay [7] was -4.67% (inactive); in assay [8] it was 2.62% (inactive).
With `Cc1c(NS(=O)(=O)c2ccc3c(c2)n(C)c(=O)n3C)c(=O)n(-c2ccccc2)n1C`, the viability in assay [1] was 113%; in assay [3] it was 113% (inactive); in assay [4], 87.3% (inactive); in assay [5], 94.2% (inactive); in assay [6] (setting [9]), 90.8%; in assay [6] (setting [10]), 94.2%. Moreover, the Her2 level in assay [2] was 93% (inactive). Moreover, the differential viability (reversal) in assay [6] (H69AR cells + 2 uM doxorubicin) was 3.4% (inactive). Further, the inhibition in assay [7] was -4.67% (inactive); in assay [8], -0.98% (inactive).
`CC(C)CC(=O)N1CCN(S(=O)(=O)c2ccc(F)cc2)CC1`: the viability in assay [1] was 86.5%; in assay [3] it was 86.5% (inactive); in assay [4], 86.5% (inactive); in assay [5] it was 94.9% (inactive); in assay [6] (setting [9]), 85.8%; in assay [6] (setting [10]), 94.9%. For the same compound, the Her2 level in assay [2] was 102% (inactive). In addition, the differential viability (reversal) in assay [6] (H69AR cells + 2 uM doxorubicin) was 9.04% (inactive). Moreover, the inhibition in assay [7] was 2.56% (inactive); in assay [8], 27% (inactive).
On to `Cc1cc2oc(C(=O)NC3CCS(=O)(=O)C3)c(C)c2cc1C` (stereo not given), for which the viability was 99.5% in assay [1]; 99.5% (inactive) in assay [3]; 97.7% (inactive) in assay [4]; 93.7% (inactive) in assay [5]; 71% in assay [6] (setting [9]); 93.7% in assay [6] (setting [10]). In assay [2], the Her2 level was 98% (inactive). The differential viability (reversal) in assay [6] (H69AR cells + 2 uM doxorubicin) was 22.6% (inactive). Moreover, the inhibition in assay [7] is 1.45% (inactive); in assay [8], 1.48% (inactive).
For `COc1ccc(Cc2nc(-c3ccc(Br)cc3)no2)cc1`, the viability is 72.5% in assay [1]; 72.5% (inactive) in assay [3]; 92.8% (inactive) in assay [4]; 98.2% (inactive) in assay [5]; 101% in assay [6] (setting [9]); 98.2% in assay [6] (setting [10]). The Her2 level in assay [2] was 106% (inactive). Also, in assay [6] (H69AR cells + 2 uM doxorubicin), the differential viability (reversal) is -2.99% (inactive). In addition, the inhibition in assay [7] is -0.13% (inactive); in assay [8] it was -12.3% (inactive).
As for `CCOC(=O)c1ccc(NS(=O)C23CC4CC(CC(C4)C2)C3)cc1` (stereo not given), the viability in assay [1] is 95.5%; in assay [3], 95.5% (inactive); in assay [4], 74% (inactive); in assay [5], 87.6% (inactive); in assay [6] (setting [9]) it was 92.2%; in assay [6] (setting [10]), 87.6%. Besides, the Her2 level in assay [2] is 82% (inactive). The differential viability (reversal) in assay [6] (H69AR cells + 2 uM doxorubicin) was -4.57% (inactive). Further, the values for the inhibition in assay [7] and in assay [8] were -7.57% (inactive) and 3.28% (inactive), respectively.
On to `O=C(COC(=O)c1cc(S(=O)(=O)N2CCOCC2)ccc1O)NCC1CCCO1` (stereo not given), for which the viability in assay [1] was 91.5%; in assay [3], 91.5% (inactive); in assay [4], 98.7% (inactive); in assay [5], 91% (inactive); in assay [6] (setting [9]), 94.5%; in assay [6] (setting [10]) it was 91%. For the same compound, the Her2 level in assay [2] was 85.5% (inactive). Further, in assay [6] (H69AR cells + 2 uM doxorubicin), the differential viability (reversal) is -3.47% (inactive). Moreover, the results for the inhibition in assay [7] and in assay [8] were -6.4% (inactive) and 8.36% (inactive), respectively.
Consider `COc1ccc(C(=O)Nn2c(SCC(=O)NCC3CCCO3)nc3ccccc3c2=O)cc1` (stereo not given), for which the viability in assay [1] is 92.5%; in assay [3], 92.5% (inactive); in assay [4] it was 76.8% (inactive); in assay [5], 83.8% (inactive); in assay [6] (setting [9]), 74.5%; in assay [6] (setting [10]) it was 83.8%. The Her2 level in assay [2] was 95% (inactive). In addition, the differential viability (reversal) in assay [6] (H69AR cells + 2 uM doxorubicin) was 9.29% (inactive). Moreover, the inhibition in assay [7] is -6.53% (inactive); in assay [8], -0.81% (inactive).
`Cc1cc2ncn(S(=O)(=O)c3ccc(S(=O)(=O)N4CCOCC4)cc3)c2cc1C`: the viability was 91.5% in assay [1]; 91.5% (inactive) in assay [3]; 102% (inactive) in assay [4]; 98.3% (inactive) in assay [5]; 97.3% in assay [6] (setting [9]); 98.3% in assay [6] (setting [10]). For the same compound, the Her2 level in assay [2] is 91.5% (inactive). For the same compound, the differential viability (reversal) in assay [6] (H69AR cells + 2 uM doxorubicin) is 0.945% (inactive). In addition, the inhibition in assay [7] is -1.47% (inactive); in assay [8], -7.1% (inactive).
As to `CCOC(=O)CNC(=O)Cn1cnc2c(nnn2-c2cccc(Cl)c2)c1=O`, the viability in assay [1] is 82.5%; in assay [3], 82.5% (inactive); in assay [4], 105% (inactive); in assay [5], 107% (inactive); in assay [6] (setting [9]), 108%; in assay [6] (setting [10]) it was 107%. Besides, the Her2 level in assay [2] is 109% (inactive). In addition, the differential viability (reversal) in assay [6] (H69AR cells + 2 uM doxorubicin) is -1.7% (inactive). Further, the inhibition was -0.53% (inactive) in assay [7] and -6.83% (inactive) in assay [8].
Consider `CC(C)Oc1ccc(C2C(C(=O)c3ccco3)=C(O)C(=O)N2CCCN(C)C)cc1` (stereo not given), for which the viability in assay [1] is 89%; in assay [3], 89% (inactive); in assay [4], 118% (inactive); in assay [5] it was 110% (inactive); in assay [6] (setting [9]), 102%; in assay [6] (setting [10]) it was 110%. The Her2 level in assay [2] is 99.5% (inactive). Besides, the differential viability (reversal) in assay [6] (H69AR cells + 2 uM doxorubicin) was 8.15% (inactive). Besides, the inhibition in assay [7] was -1.18% (inactive); in assay [8], 8.2% (inactive).
Regarding `Cc1cc(NC(=O)CSc2nccn2-c2ccc(Cl)cc2)no1`, the viability in assay [1] was 91.5%; in assay [3], 91.5% (inactive); in assay [4], 111% (inactive); in assay [5], 106% (inactive); in assay [6] (setting [9]), 78.1%; in assay [6] (setting [10]) it was 106%. In assay [2], the Her2 level was 103% (inactive). The differential viability (reversal) in assay [6] (H69AR cells + 2 uM doxorubicin) was 28% (inactive). The inhibition is -1.56% (inactive) in assay [7] and -2.38% (inactive) in assay [8].

The record behind these values is PubChem BioAssay.
